Test [1] concerns Proteus mirabilis. The test is described as follows: Antibacterial activity against Proteus mirabilis after 24 hrs by well diffusion assay. It counts as functional. In short, it runs like this:
(§1)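 Bacteria kept on nutrient agar (beef extract, yeast extract, peptone, NaCl; pH 7.2) at room temperature (28 ± 2 °C). Compounds tested by well diffusion against DMSO control, tetracycline reference. MIC taken as lowest concentration giving prominent inhibition of bacterial growth after 24 h at 37 °C.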
A general note: Agar diffusion results depend on both activity and mobility in agar.

The subject of test [2] is Proteus vulgaris. The test is described as follows: Antibacterial activity against Proteus vulgaris after 24 hrs by well diffusion assay. It counts as functional. In short, it runs like this: as §1
Test [3] concerns Staphylococcus aureus. The test is described as follows: Antibacterial activity against Staphylococcus aureus after 24 hrs by well diffusion assay. It is filed as functional. The essentials:
as §1

Test [4] has as its system Salmonella enterica subsp. enterica. The test is described as follows: Antibacterial activity against Salmonella typhi after 24 hrs by well diffusion assay. It is filed as functional, Salmonella enterica subsp. enterica serovar Typhi. To be noted: for Activity: Salmonella enterica subsp. enterica serovar Typhi. The essentials:
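S. typhi kept on nutrient agar (beef extract, yeast extract, peptone, NaCl, agar; pH 7.2) at 28 ± 2 °C. Agar well diffusion with DMSO as control and tetracycline as reference. MIC taken as the lowest concentration giving prominent inhibition of bacterial growth after 24 h at 37 °C.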

Test [5] deals with Rhizoctonia solani. In words: Antifungal activity against Rhizoctonia solani after 3 days by well diffusion assay. It is filed as functional. To be noted: for MIC: 72 h. The essentials: (§2)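 Fungi maintained on potato dextrose agar (potato 200 g/l, dextrose 20 g/l; pH 6.5) at room temperature (28 ± 2 °C). Well diffusion assay against DMSO control; MIC read as lowest concentration causing prominent inhibition of fungal growth after 3 days incubation at 37 °C.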

The test system of test [6] is Macrophomina phaseolina. The test is described as follows: Antifungal activity against Macrophomina phaseolina after 3 days by well diffusion assay. It is filed as functional. To be noted: for MIC: 72 h. The essentials:
as §2

The test system of test [7] is Curvularia lunata. The test is described as follows: Antifungal activity against Curvularia lunata after 3 days by well diffusion assay. It counts as functional. The following applies: for MIC: 72 h. The essentials: as §2
In test [8] the test system is Alternaria alternata. The test is described as follows: Antifungal activity against Alternaria alternata after 3 days by well diffusion assay. It counts as functional. To be noted: for MIC: 72 h. The essentials: as §2

In brackets after ≈: the same amount, converted by molar mass.

As for `CCn1c2ccc3cc2c2cc(ccc21)CSc1ccccc1NC(=O)COc1ccc2ccccc2c1-c1c(ccc2ccccc12)OCC(=O)Nc1ccccc1SC3`, the Activity result in test [1], in test [2], in test [3], in test [4], in test [5] and in test [6] was “Dose-dependent effect” in each case. Further, the Activity entry in test [7] and in test [8] was “Dose-dependent effect” throughout. In addition, the minimal inhibitory concentration (MIC) is 5 µg/mL (≈ 5.98 µM) in test [1]; 5 µg/mL (≈ 5.98 µM) in test [2]; 10 µg/mL (≈ 12 µM) in test [3]; 10 µg/mL (≈ 12 µM) in test [4]; 20 µg/mL (≈ 23.9 µM) in test [5]; 15 µg/mL (≈ 17.9 µM) in test [6]. The minimal inhibitory concentration (MIC) in test [7] and in test [8] was 10 µg/mL (≈ 12 µM) in each case.
In the case of `CCn1c2ccc3cc2c2cc(ccc21)CSc1ccccc1NC(=O)c1cccc(n1)C(=O)Nc1ccccc1SC3`, the Activity entry in test [1], in test [2], in test [3], in test [4], in test [5] and in test [6] was “Dose-dependent effect” throughout. Moreover, the Activity entry in test [7] and in test [8] was “Dose-dependent effect” throughout. Further, the minimum inhibitory concentration (MIC) in test [1] turned out to be 5 µg/mL (≈ 8.32 µM); in test [2], 30 µg/mL (≈ 49.9 µM); in test [3] it was 10 µg/mL (≈ 16.6 µM); in test [4], 30 µg/mL (≈ 49.9 µM); in test [5], 20 µg/mL (≈ 33.3 µM); in test [6] it was 10 µg/mL (≈ 16.6 µM). Besides, the minimum inhibitory concentration (MIC) in test [7] and in test [8] was 15 µg/mL (≈ 25 µM) in each case.
As to `CCn1c2ccc3cc2c2cc(ccc21)CSc1ccccc1NC(=O)c1ccccc1-c1ccccc1C(=O)Nc1ccccc1SC3`, the Activity result in test [1], in test [2], in test [3], in test [4], in test [5] and in test [6] was “Dose-dependent effect” throughout. Moreover, the Activity result in test [7] and in test [8] was “Dose-dependent effect” throughout. Further, the MIC is 40 µg/mL (≈ 59.2 µM) in test [1]; 40 µg/mL (≈ 59.2 µM) in test [2]; 70 µg/mL (≈ 104 µM) in test [3]; 60 µg/mL (≈ 88.8 µM) in test [4]; 20 µg/mL (≈ 29.6 µM) in test [5]; 15 µg/mL (≈ 22.2 µM) in test [6]. Moreover, the values for the MIC in test [7] and in test [8] were 20 µg/mL (≈ 29.6 µM) and 25 µg/mL (≈ 37 µM), respectively.
For the compound `CN(C)[C@@H]1C(O)=C(C(N)=O)C(=O)[C@@]2(O)C(O)=C3C(=O)c4c(O)cccc4[C@@](C)(O)[C@H]3C[C@@H]12` [TETRACYCLINE], the MIC came to 20 µg/mL (≈ 45 µM) in test [1], 35 µg/mL (≈ 78.8 µM) in test [2], 20 µg/mL (≈ 45 µM) in test [3] and 15 µg/mL (≈ 33.8 µM) in test [4].
Take `CCn1c2ccc3cc2c2cc(ccc21)CSc1ccccc1NC(=O)c1ccc(cc1)OCc1ccccc1COc1ccc(cc1)C(=O)Nc1ccccc1SC3`: the Activity result in test [1], in test [2], in test [3], in test [4], in test [5] and in test [6] was “Dose-dependent effect” in each case. Also, the Activity entry in test [7] and in test [8] was “Dose-dependent effect” throughout. In addition, the MIC in test [1] amounted to 10 µg/mL (≈ 12.3 µM); in test [2], 40 µg/mL (≈ 49.3 µM); in test [3], 30 µg/mL (≈ 36.9 µM); in test [4], 20 µg/mL (≈ 24.6 µM); in test [5], 40 µg/mL (≈ 49.3 µM); in test [6] it was 50 µg/mL (≈ 61.6 µM). Besides, the MIC in test [7] was found to be 20 µg/mL (≈ 24.6 µM); in test [8] it was 15 µg/mL (≈ 18.5 µM).
Take `CCn1c2ccc3cc2c2cc(ccc21)CSc1ccccc1NC(=O)COc1cccc(c1)OCC(=O)Nc1ccccc1SC3`: the Activity entry in test [1], in test [2], in test [3], in test [4], in test [5] and in test [6] was “Dose-dependent effect” each time. In addition, the Activity entry in test [7] and in test [8] was “Dose-dependent effect” in each case. Moreover, the MIC in test [1] was found to be 20 µg/mL (≈ 30.3 µM); in test [2] it was 60 µg/mL (≈ 90.9 µM); in test [3] it was 40 µg/mL (≈ 60.6 µM); in test [4] it was 30 µg/mL (≈ 45.5 µM); in test [5] it was 50 µg/mL (≈ 75.8 µM); in test [6], 45 µg/mL (≈ 68.2 µM). Besides, the minimum inhibitory concentration (MIC) in test [7] worked out at 35 µg/mL (≈ 53 µM); in test [8], 25 µg/mL (≈ 37.9 µM).
Regarding `CCn1c2ccc3cc2c2cc(ccc21)CSc1ccccc1NC(=O)c1cccc(c1)C(=O)Nc1ccccc1SC3`, the Activity entry in test [1], in test [2], in test [3], in test [4], in test [5] and in test [6] was “Dose-dependent effect” each time. Further, the Activity entry in test [7] and in test [8] was “Dose-dependent effect” in each case. Further, the MIC is 50 µg/mL (≈ 83.4 µM) in test [1]; 60 µg/mL (≈ 100 µM) in test [2]; 20 µg/mL (≈ 33.3 µM) in test [3]; 50 µg/mL (≈ 83.4 µM) in test [4]; 30 µg/mL (≈ 50 µM) in test [5]; 30 µg/mL (≈ 50 µM) in test [6]. Further, the figures for the MIC in test [7] and in test [8] were 20 µg/mL (≈ 33.3 µM) and 15 µg/mL (≈ 25 µM), respectively.
As for `COC(=O)Nc1nc2ccccc2[nH]1` [CARBENDAZIM], the minimum inhibitory concentration (MIC) in test [5] came out at 25 µg/mL (≈ 131 µM); in test [6] it was 18 µg/mL (≈ 94.1 µM); in test [7], 15 µg/mL (≈ 78.5 µM); in test [8], 12 µg/mL (≈ 62.8 µM).

Usually MIC stands for the smallest concentration in the dilution series that meets the test's criterion for growth inhibition. Lower therefore signals inhibition by little substance.

For the origin of these results see ChEMBL document CHEMBL1152480, “Synthesis of novel carbazole based macrocyclic amides as potential antimicrobial agents” (2009).
